According to ChEMBL document CHEMBL3992510, “Urea Derivatives of 2-Aryl-benzothiazol-5-amines: A New Class of Potential Drugs for Human African Trypanosomiasis” (J Med Chem, 2017):

Legend:
[1] = tested on: Trypanosoma brucei brucei; assay: Antitrypanosomal activity against Trypanosoma brucei brucei BF427 assessed as growth inhibition measured after 48 hrs by Alamar blue assay; format: functional; settings: BF427, 48 h
Method in brief: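 Bloodstream-form parasites in HMI-9 medium are exposed to serial compound dilutions in triplicate. Viability is read with Alamar Blue at 48 h. EC50 and EC90 come from nonlinear regression. Pentamidine isethionate is the control.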

[2] = Drug level in mouse plasma at 5 mg/kg, ip administered as single dose measured at 1 hr post dose by liquid chromatography/tandem mass spectrometric analysis; format: ADME, organism-based
Method in brief: (§1)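 Single ip dose of 5 mg/kg in 5% DMSO/7% Tween 80/3% EtOH in 0.9% saline, three mice per compound (six for one compound). At 1 h, plasma is separated by centrifugation and brain homogenized in acetonitrile. Both are quantified by LC-MS/MS, with brain corrected for 3% v/w blood. Brain/plasma ratio is reported as mean ± SEM.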

[3] = Drug level in mouse brain at 5 mg/kg, ip administered as single dose measured at 1 hr post dose by liquid chromatography/tandem mass spectrometric analysis; format: ADME, organism-based; settings: read-out: Drug uptake; method in brief: as §1
[4] = tested on: HepG2; assay: Cytotoxicity against human HepG2 cells assessed as growth inhibition after 48 hrs by Alamar blue assay; format: cell-based; settings: for EC50: Homo sapiens, HepG2, 48 h; for EC90: human, hepg2, 48 h
Method in brief: (§2)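 CRL-8155 lymphoblasts or HepG2 hepatocellular carcinoma cells are exposed 48 h to serial compound dilutions in quadruplicate. Growth is read with Alamar Blue, and 50% and 90% inhibitory concentrations come from nonlinear regression. Quinacrine is the control.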

[5] = Selectivity index, ratio of EC50 for human CRL8155 cells to EC50 for Trypanosoma brucei brucei BF427; format: toxicity; settings: read-out: Ratio EC50
[6] = Selectivity index, ratio of EC50 for human HepG2 cells to EC50 for Trypanosoma brucei brucei BF427; format: toxicity; settings: read-out: Ratio EC50
[7] = Cytotoxicity against human CRL8155 cells assessed as growth inhibition after 48 hrs by Alamar blue assay; format: cell-based; settings: for EC50: Homo sapiens, CRL8155, 48 h; for EC90: human, crl8155, 48 h; method in brief: as §2
[8] = tested on: Liver; assay: Half life in mouse liver microsomes at 1.5 uM in presence of NADPH by liquid chromatography/tandem mass spectrometric analysis; format: ADME, microsome
[9] = tested on: Liver; assay: Half life in human liver microsomes at 1.5 uM in presence of NADPH by liquid chromatography/tandem mass spectrometric analysis; format: ADME, microsome

SMILES	EC50 [1] [nM]	EC90 [1] [nM]	further results
O=C(Nc1ccc2sc(-c3ccc(F)c(F)c3)nc2c1)N1CCC(C(F)(F)F)C1 (stereo not drawn)	1690	4880	concentration at 1 h [2]: 4150 nM; concentration at 1 h [3]: 1970 nM
CN(C)C1CCN(C(=O)Nc2ccc3sc(-c4ccc(F)c(F)c4)nc3c2)C1 (stereo not drawn)	1700	1950	concentration at 1 h [2]: 780 nM; concentration at 1 h [3]: 3000 nM
O=C(Nc1ccc2scnc2c1)N1CCCC1	> 20000	> 20000	
O=C(NCCc1nc(-c2ccccc2)cs1)N1CCCCCC1	110	236	
C[C@@H]1CCC[C@H](C)N1C(=O)NCCc1nc(-c2cccc(F)c2)cs1	399	564	EC50 [4]: > 50 µM; EC90 [4]: > 50 µM; selectivity ratio [5]: > 125; selectivity ratio [6]: > 125; EC50 [7]: > 50 µM; EC90 [7]: > 50 µM
Cc1nc2cc(NC(=O)N3CCCC3)ccc2s1	> 20000	> 20000	
O=C(Nc1ccc2sc(-c3ccccc3F)nc2c1)N1CCCCC1	935	1140	EC50 [4]: > 50 µM; EC90 [4]: > 50 µM; selectivity ratio [5]: > 53; selectivity ratio [6]: > 53; EC50 [7]: > 50 µM; EC90 [7]: > 50 µM
COC1CCN(C(=O)Nc2ccc3sc(-c4ccc(F)c(F)c4)nc3c2)C1 (stereo not drawn)	3050	4590	
CC(C)(Cc1nc(-c2cccc(F)c2)cs1)NC(=O)c1ccccc1	> 10000	> 10000	
O=C(Nc1ccc2sc(-c3ccccc3)nc2c1)N1CC=CCC1	1120	1350	
O=C(Nc1ccc2sc(-c3ccc(F)c(F)c3)nc2c1)N1CCCCC1	223	282	EC50 [4]: > 50 µM; EC90 [4]: > 50 µM; selectivity ratio [5]: > 224; selectivity ratio [6]: > 224; concentration at 1 h [2]: 2520 nM; EC50 [7]: > 50 µM; EC90 [7]: > 50 µM; concentration at 1 h [3]: 1290 nM
COc1ccc2c(c1)[C@]13CCCC[C@@H]1[C@H](C2)N(C)CC3 [DEXTROMETHORPHAN]			t1/2 [8]: 7.79 min; t1/2 [9]: 39.15 min
O=C(Nc1ccc2sc(-c3cccc(F)c3)nc2c1)N1CCCCC1	174	602	EC50 [4]: > 50 µM; EC90 [4]: > 50 µM; t1/2 [8]: 11 min; t1/2 [9]: 8.9 min; selectivity ratio [5]: > 287; selectivity ratio [6]: > 287; EC50 [7]: > 50 µM; EC90 [7]: > 50 µM
O=C(Nc1ccc2sc(-c3ccc(F)cc3F)nc2c1)N1CCCC1	929	1480	
NC1CCN(C(=O)Nc2ccc3sc(-c4ccc(F)c(F)c4)nc3c2)C1 (stereo not drawn)	2320	2720	
O=C(Nc1ccc2nc(-c3ccc(F)c(F)c3)sc2c1)N1CCC(F)C1 (stereo not drawn)	> 20000	> 20000	
O=C(NCCc1nc(-c2cccc(F)c2)cs1)N1CCc2ccccc2C1	9760	13800	
O=C(Nc1ccc2oc(-c3ccccc3)nc2c1)N1CCCC1	5250	> 10000	concentration at 1 h [2]: 270 nM; concentration at 1 h [3]: 397 nM
O=C(Nc1ccc2sc(-c3cccc(F)c3)nc2c1)N1CCN(C(=O)Nc2ccc3sc(-c4cccc(F)c4)nc3c2)CC1	> 20000	> 20000	
O=C1CCN(C(=O)NCCc2nc(-c3cccc(F)c3)cs2)CC1	667	813	EC50 [4]: > 50 µM; EC90 [4]: > 50 µM; selectivity ratio [5]: > 75; selectivity ratio [6]: > 75; EC50 [7]: > 50 µM; EC90 [7]: > 50 µM
O=C(Nc1ccc2sc(-c3ccc(F)c(F)c3)nc2c1)N1CCC(F)(F)CC1	2980	4170	
CN1CCN(C(=O)Nc2ccc3sc(-c4cccc(F)c4)nc3c2)CC1	3150	7550	
N#CC1CCN(C(=O)Nc2ccc3sc(-c4ccc(F)c(F)c4)nc3c2)C1 (stereo not drawn)	2850	4670	
O=C(Nc1ccc2sc(-c3cccc(F)c3)nc2c1)c1ccccc1	1780	3620	
O=C(Nc1ccc2sc(-c3ccccc3F)nc2c1)N1CCCC1	983	1240	EC50 [4]: > 50 µM; EC90 [4]: > 50 µM; selectivity ratio [5]: > 51; selectivity ratio [6]: > 51; EC50 [7]: > 50 µM; EC90 [7]: > 50 µM
O=C(Nc1ccc2sc(-c3ccccc3)nc2c1)N1CCSC1	1240	2380	
